Consider six compounds from ChEMBL document CHEMBL2021841, “The design and synthesis of potent, selective benzodiazepine sulfonamide bombesin receptor subtype 3 (BRS-3) agonists with an increased barrier of atropisomerization” (Bioorg Med Chem, 2012).

Where only a bound is given, the exact number is not on record here.

One series deals with Rattus norvegicus. Description: Dose normalized AUC in Sprague-Dawley rat at 1 mg/kg, po. Type of series: ADME, organism-based. Set-up: dose 1 mg/kg, route oral. Conditions: in vivo. The method, boiled down: (§1)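 Sprague Dawley rats were dosed 1 mg/kg po. Dose-normalized oral AUC and oral bioavailability were calculated.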
Series [1] concerns the target T1, Bombesin receptor subtype-3 (Mus musculus) (UniProt O54798).
T1 sequence (whole entry): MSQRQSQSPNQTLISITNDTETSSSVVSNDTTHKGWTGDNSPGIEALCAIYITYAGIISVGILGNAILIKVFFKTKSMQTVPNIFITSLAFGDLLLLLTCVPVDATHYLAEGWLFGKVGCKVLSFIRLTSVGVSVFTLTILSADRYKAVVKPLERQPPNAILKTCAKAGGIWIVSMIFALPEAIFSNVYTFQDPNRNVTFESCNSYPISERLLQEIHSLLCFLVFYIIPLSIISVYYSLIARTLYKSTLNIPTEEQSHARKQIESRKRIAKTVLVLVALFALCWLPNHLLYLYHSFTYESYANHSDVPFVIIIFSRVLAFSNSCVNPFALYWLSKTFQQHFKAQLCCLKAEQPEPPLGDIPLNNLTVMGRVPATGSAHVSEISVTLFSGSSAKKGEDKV
In words: Agonist activity at mouse BRS3 expressed in human HEK293AEQ cells measured for 10 mins by aequorin bioluminescence assay relative to dY-peptide. The class given is functional, cell-based. The method, boiled down: (§2)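 Same aequorin read-out in HEK293AEQ cells expressing human or mouse BRS3. Compounds were titrated in ECB buffer with 0.5% DMSO final, and coelenterazine-loaded cells were injected. Luminescence was integrated over 10 min. The value is maximal activation expressed as a percentage of the maximal response to dY-peptide.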

For series [2], the target named is T2, Bombesin receptor subtype-3 (Homo sapiens, UniProt P32247).
T2 sequence (P32247 whole entry): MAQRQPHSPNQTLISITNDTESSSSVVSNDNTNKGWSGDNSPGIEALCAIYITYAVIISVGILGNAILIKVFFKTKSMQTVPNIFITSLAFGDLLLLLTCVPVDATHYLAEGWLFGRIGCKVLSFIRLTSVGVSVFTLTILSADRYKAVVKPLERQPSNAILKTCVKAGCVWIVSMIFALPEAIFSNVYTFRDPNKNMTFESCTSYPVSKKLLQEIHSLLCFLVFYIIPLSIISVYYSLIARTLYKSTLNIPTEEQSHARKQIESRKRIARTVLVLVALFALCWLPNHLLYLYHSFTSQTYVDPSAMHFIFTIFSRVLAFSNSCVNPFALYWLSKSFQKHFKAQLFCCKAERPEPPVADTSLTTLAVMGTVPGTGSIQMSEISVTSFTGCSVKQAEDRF
Description: Displacement of 125I-dY-peptide from human BRS3 expressed in NFAT-CHO cells after 2 hrs by liquid scintillation counting. Type of series: cell-based. On the technique in general: Displacement assays read how much labelled ligand stays bound in the presence of the test substance.

Series [3] is described as follows: Oral bioavailability in Sprague-Dawley rat at 1 mg/kg. Type of series: ADME, organism-based. The conditions noted are these: in vivo. Summed up:
as §1

In series [4] the target is T2, Bombesin receptor subtype-3. In words: Agonist activity at human BRS3 expressed in human HEK293AEQ cells measured for 10 mins by aequorin bioluminescence assay. Type of series: functional, cell-based.
In series [5] the target is T3, Bombesin receptor subtype-3 (Homo sapiens) (UniProt P32247).
T3 sequence (whole entry): T2 sequence (P32247 whole entry)
In words: Agonist activity at human BRS3 expressed in human HEK293AEQ cells measured for 10 mins by aequorin bioluminescence assay relative to dY-peptide. The class given is functional, cell-based. Summed up: as §2

Series [6] is described as follows: Half life in Sprague-Dawley rat at 0.5 mg/kg, iv. Type of series: ADME, organism-based. Set-up: dose 0.5 mg/kg, route intravenous. Conditions: in vivo. The method, boiled down: (§3)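 Sprague Dawley rats received 0.5 mg/kg iv. Plasma clearance and half-life were calculated from the plasma profile.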
For series [7], the target named is T4, Bombesin receptor subtype-3 (Mus musculus, UniProt O54798).
T4 sequence (O54798 whole entry): T1 sequence (whole entry)
Description: Agonist activity at mouse BRS3 expressed in human HEK293AEQ cells measured for 10 mins by aequorin bioluminescence assay. The class given is functional, cell-based.

Series [8] is described as follows: Half life of the compound in ethanol at 60 degC by CD spectroscopy. The class given is physicochemical.
A short description of series [9]: Plasma clearance in Sprague-Dawley rat at 0.5 mg/kg, iv. Type of series: ADME, organism-based. Also on record: dose 0.5 mg/kg, route intravenous. The method, boiled down:
as §3

In the series on Rattus norvegicus, `CC(C)(O)c1nc(C(C)(C)c2cccc3c2N(S(=O)(=O)c2ccc(OC(F)(F)F)cc2)Cc2ccc(C(F)(F)F)nc2N3)no1` yielded an AUC/dose of 2.6 µM·kg·h/mg. Moreover, the values for the Activity in series [1] and in [5] were 105% and 97%, respectively. This compound also displayed an IC50 in series [2] of 1.4 nM. In series [3], this compound displayed a bioavailability of 100%. The EC50 in [4] is 64 nM; in [7], 67 nM. The half-life in series [6] was 3.1 h; in [8], > 250 h. Moreover, in series [9], the clearance came to 12 mL/min/kg.
In the series on Rattus norvegicus, `CC(C)(O)c1nc(-c2cccc3c2N(S(=O)(=O)c2ccc(OC(F)(F)F)cc2)Cc2ccc(C(F)(F)F)nc2N3)no1` gave an AUC/dose of 1.6 µM·kg·h/mg. In series [2], this compound had an IC50 of 3.6 nM. Besides, in [3], the bioavailability came to 93%. Also, the EC50 in series [4] worked out at 73 nM; in series [7], 130 nM. In series [5], this compound displayed an Activity of 106%. Also, the half-life was 11 h in series [6] and 2.2 h in [8]. In series [9], the clearance was found to be 16 mL/min/kg.
In the series with Rattus norvegicus, `CNC(=O)C1(c2cccc3c2N(S(=O)(=O)c2ccc(OC(F)(F)F)cc2)Cc2ccc(C(F)(F)F)nc2N3)CCC1` registered an AUC/dose of 0.69 µM·kg·h/mg. In addition, the results for the Activity in series [1] and in series [5] were 112% and 106%, respectively. Further, the IC50 in series [2] was found to be 2.1 nM. In series [3], this compound had a bioavailability of 60%. Also, the EC50 in series [4] is 15 nM; in [7], 22 nM. Moreover, the half-life in [6] was 1.7 h. In [9], this compound returned a clearance of 25 mL/min/kg.
As to `NC(=O)C1(c2cccc3c2N(S(=O)(=O)c2ccc(OC(F)(F)F)cc2)Cc2ccc(C(F)(F)F)nc2N3)CCC1`, the AUC/dose in the series on Rattus norvegicus was found to be 0.3 µM·kg·h/mg. Moreover, the Activity in [1] amounted to 100%; in series [5], 95%. In series [2], the IC50 is 0.5 nM. In [3], this compound had a bioavailability of 32%. The EC50 in series [4] stood at 21 nM; in series [7] it was 22 nM. In addition, the half-life in series [6] is 0.8 h; in [8] it was > 250 h. The compound further returned a clearance in series [9] of 31 mL/min/kg.
In the case of `CC(C)(O)c1nc(C2(c3cccc4c3N(S(=O)(=O)c3ccc(OC(F)(F)F)cc3)Cc3ccc(C(F)(F)F)nc3N4)CCC2)no1`, the AUC/dose with Rattus norvegicus turned out to be 0.6 µM·kg·h/mg. The Activity in series [1] turned out to be 99%; in [5], 97%. The compound also displayed an IC50 in [2] of 0.6 nM. Besides, the bioavailability in series [3] was found to be 49%. For the same compound, the EC50 in [4] was 82 nM; in [7], 76 nM. The half-life in [6] was 2.9 h; in [8] it was > 250 h. Moreover, in [9], the clearance is 21 mL/min/kg.
`CC(C)(C(N)=O)c1cccc2c1N(S(=O)(=O)c1ccc(OC(F)(F)F)cc1)Cc1ccc(C(F)(F)F)nc1N2`: the AUC/dose with Rattus norvegicus amounted to 0.3 µM·kg·h/mg. Moreover, the Activity in series [1] was found to be 98%; in series [5], 90%. Further, the IC50 in [2] amounted to 0.5 nM. This compound gave a bioavailability in [3] of 31%. Moreover, the EC50 in series [4] stood at 26 nM; in series [7], 27 nM. The half-life in [6] was 1.6 h. For the same compound, the clearance in series [9] worked out at 33 mL/min/kg.

Broadly, the IC50 is the concentration needed to halve the response being measured. A high value points to lower potency. A word on the bioavailability: it is dose-corrected exposure relative to a reference, in per cent. A lower bioavailability goes with poor availability. What is called EC50 is the concentration that produces a half-maximal response. Higher therefore signals lower potency in that assay. One may read the half-life as how long it takes for the measured level to halve. Broadly, the clearance is the volume of plasma or blood freed of the substance per unit of time.
